Screens deposited in PubChem by several laboratories.
PMI act: activators of human PMI, primary screen, biochemical, fluorescence intensity, near-Km mannose 6-phosphate; AID 1214, 2008; 0.005% of 190,000 active; Mannose-6-phosphate isomerase (Homo sapiens), P34949; purified human PMI, coupled resazurin fluorescence, 20 min; hits give high values; 1 = vehicle control, 0 substrate-free wells; activation factor at 20 µM;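 active = activation factor of 2 or more at 20 µM, relative to plate controls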
Redox H2O2 prof: compounds producing H2O2 with reducing agent – biochemical, NIH compound library profiling, artefact control for MLSCN library redox annotation, primary screen; DTT-dependent redox cycling H2O2, phenol red/HRP absorbance; 100% = 100 µM peroxide control, 0% = buffer; activation, % at 10 µM; 0.03% of 200,000 active; AID 878, 2007;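 active = activation of at least 50% relative to the plate's high and low controls in the primary single-dose screen; inactive = activation below 50%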;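 note: compound incubated with DTT at 0.8 mM final as the reducing agent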
Diaph act CS: compounds boosting diaphorase resazurin reduction – biochemical, uHTS, resorufin fluorescence, counter-screen for diaphorase-coupled primary assays, primary screen | Diaphorase/resazurin coupled assay, 16 min; hits give high values; 1 = vehicle wells, 0 = NADH-free wells | activation factor at 20 µM | AID 1229, 2008 | 0.005% of 190,000 active;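 active = diaphorase activity raised at least twofold by the compound at 20 µM; inactive = activation factor below 2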
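test system = bacterial diaphorase enzyme (C. kluyveri) | quantity = enzyme 0.07 U/mL final | reagent = NADH substrate 0.114 mM plus resazurin dye 0.1 mM, final | incubation = 16 min enzyme reaction, ambient temperature | buffer or medium = HEPES pH 7.4 buffer with MgCl2 and Tween 20 | signal = fluorescence of resorufin, 544 nm excitation, 590 nm emission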
PMI act satM6P: human PMI activators, high substrate, primary screen, biochemical, fluorescence intensity, near-saturating mannose 6-phosphate; activation factor at 20 µM; AID 1216, 2008; 0.34% of 190,000 active; Mannose-6-phosphate isomerase (Homo sapiens), P34949; coupled PMI enzyme assay, resazurin fluorescence, 20 min; hits give high values; 1 = untreated enzyme, 0 = substrate-free blank;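 active = activation factor of 2 or more at 20 µM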
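Test system: human phosphomannose isomerase with PGI, G6PDH, diaphorase coupling enzymes / Doses: 20 µM compound, 1% DMSO / Times: enzyme reaction with compound 20 min at room temperature / Measured by: Diaphorase-driven resazurin-to-resorufin fluorescence, excitation 544, emission 590 nm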
Efa HMGR inh: inhibitors of E. faecalis class II HMGR, primary screen, biochemical, Enterococcus faecalis; HMG-CoA reductase (Enterococcus faecalis, mvaE); 0.41% of 190,000 active; AID 1066, 2008; inhibition, % at 10 µM; purified E. faecalis HMGR, NADPH absorbance 340 nm kinetic;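 active = inhibition above a set limit, the median over all tested compounds plus 3 SD, cut at about 9.5% in these data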;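 note: enzyme runs in reverse so mevalonate oxidation gives rising NADPH absorbance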
NCF1 inh: p47phox/p22phox peptide binding inhibitors, primary screen, biochemical, uHTS, NADPH oxidase regulatory subunit; Neutrophil cytosol factor 1 (Homo sapiens), P14598; fluorescence polarization, 2 h; inhibition, % at 24.7 µM; 0.53% of 220,000 active;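 active = inhibition above about 30%, limit read from the data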
Target sequence (P14598 whole entry, looked up): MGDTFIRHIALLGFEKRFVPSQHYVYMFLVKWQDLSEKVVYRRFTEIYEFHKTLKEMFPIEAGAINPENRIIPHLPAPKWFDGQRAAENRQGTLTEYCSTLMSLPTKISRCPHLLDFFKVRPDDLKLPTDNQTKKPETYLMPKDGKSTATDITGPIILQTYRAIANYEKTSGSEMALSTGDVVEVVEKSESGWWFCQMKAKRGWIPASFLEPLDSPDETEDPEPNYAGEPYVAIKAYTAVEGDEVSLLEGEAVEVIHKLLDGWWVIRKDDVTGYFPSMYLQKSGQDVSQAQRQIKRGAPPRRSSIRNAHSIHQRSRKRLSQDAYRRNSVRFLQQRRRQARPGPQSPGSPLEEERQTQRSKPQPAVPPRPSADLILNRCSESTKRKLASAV
A number is an active result; . = inactive; / = not tested or not shown; + = active, no number. In the library only some 1.2% were active in any assay of this set; here they are far more common.

SMILES | PMI act | Redox H2O2 prof | Diaph act CS | PMI act satM6P | Efa HMGR inh | NCF1 inh
Cc1[nH]n(-c2ccccc2)c(=S)c1C=Nc1ccc([N+](=O)[O-])cc1 | . | . | . | . | . | 87.4
Nc1oc2ccc(F)cc2c(=O)c1C=O | . | . | . | . | . | .
CCC(=O)NC1(Cc2ccc(O)cc2)CCCCC1 | . | . | . | . | . | .
COc1ccc(Cl)cc1Nc1nc(-c2sc(NC(=O)c3ccccc3)nc2C)cs1 | . | . | . | . | . | .
CCOC(=O)c1sc(NC(C)=O)nc1C | . | . | . | . | . | .
Cc1cc2oc(=O)cc(CN3CCOCC3)c2cc1C | . | . | . | . | . | .
CCOC(=O)Cc1cc(=O)n(-c2nc3ccccc3s2)[nH]1 | . | . | . | 2.4 | . | .
COc1cccc(-c2cc(C(=O)Nc3cnn(Cc4ccc(F)cc4)c3)no2)c1 | . | . | . | . | . | .
Cc1ccc(CSc2nnc(-c3ccc(S(=O)(=O)N4CCCC4)cc3)o2)cc1 | . | . | . | . | . | .
Fc1cccc(NC(=S)NNc2c3ccccc3nc3ccccc23)c1 | . | . | . | 2.1 | . | .
Cc1ccc(C#CC[N+]2(CC#Cc3ccc(C)cc3)CCCCC2)cc1 | . | . | . | . | . | .
CC(=O)NS(=O)(=O)c1ccc(NC(=O)c2ccc3c(c2)C(=O)N(CCC(C)C)C3=O)cc1 | . | . | . | . | . | 59
CCOC(=O)c1ccc(N(C(=O)c2cnccn2)C(C(=O)NC2CCCCC2)c2cn(C)nc2C)cc1 (stereo not given) | . | . | . | . | 15 | .
CCOc1ccc(C(CC(=O)O)n2cnnn2)cc1 (stereo not given) | . | . | . | . | . | .
CC(C)CNC(=O)CSc1ccc(Cl)cc1 | . | . | . | . | 37 | .
CC1CCCCN1C(=O)C12CCC(C)(C(=O)C1)C2(C)C (stereo not given) | . | . | . | . | . | .
Cc1cccc(Cn2c(C)nc3c(N)c(C)c(C)cc32)c1 | . | . | . | . | . | .
CCn1c(-c2nn(C)c(C)c2Cl)n[nH]c1=S | . | . | . | . | 11 | .
O=C(Nc1ccc2c(c1)C(=O)N(c1ccccc1)C2=O)C1CCCO1 (stereo not given) | . | . | . | . | 12 | .
CCCCCCCCCCCCCCCCn1cc[n+](CC(C)=O)c1 | . | . | 3 | . | . | 96.4
COc1ccc(-c2ncncc2-c2csc(C)n2)c(O)c1OC | . | . | . | . | . | .
C#CCOCCOCCOCCNc1nc(N2CCN(C(=O)[C@H]([C@@H](C)CC)n3cc(CCCN=C(N)N)nn3)CC2)nc(N2CCN(C(=O)[C@H](CCCCN)n3cc(CCCC)nn3)CC2)n1 | . | . | . | . | . | .
Oc1ccc(N=C/C=C/c2cccc(Br)c2)cc1-c1nc2ccccc2s1 | . | . | . | . | . | .
O=C(c1cc([N+](=O)[O-])ccc1Cl)N1CCN(c2ccccn2)CC1 | . | . | . | . | 11 | .
C/C(=N\Nc1nc(-c2ccccc2)cs1)c1cccs1 | . | . | . | 2.2 | . | .
SMILES | PMI act | Redox H2O2 prof | Diaph act CS | PMI act satM6P | Efa HMGR inh | NCF1 inh
Cc1ccc(C(=O)N2CCc3ccccc32)o1 | . | . | . | . | . | .
Fc1ccc2c(c1)C(c1ccncc1)=NNC(c1cccnc1)=N2 | . | . | . | . | / | .
CC(C)(O)C1Cc2cc(/C=C/C(=O)O)c(O)cc2O1 (stereo not given) | . | . | . | . | . | 85
Cc1[nH]c(=S)c(C#N)c2c1CCCC2 | . | . | . | 2 | . | .
CCOP(=O)(OCC)C(Nc1ccccc1)c1ccccc1C(F)(F)F (stereo not given) | / | / | / | / | / | .
CCOC(=O)C1=NNC2C(=O)N(Cc3ccccc3)C(=O)C12 (stereo not given) | / | / | / | / | / | .
Cc1ccc(NC(=O)C2CC2C)c(Cl)c1 (stereo not given) | . | . | . | . | . | .
C#CCOCCOCCOCCNc1nc(N2CCN(C(=O)C(Cc3cc4ccccc4[nH]3)n3cc(C(N)C(C)CC)nn3)CC2)nc(N2CCN(C(=O)C(Cc3cc4ccccc4[nH]3)n3cc(C(N)C(C)CC)nn3)CC2)n1 (stereo not given) | . | . | . | . | . | 67.4
O=[N+]([O-])c1cccc(/C=N/Nc2nc(NCc3ccccc3)nc(N3CCOCC3)n2)c1O | / | . | / | / | . | .
Cc1ccc(C(=O)N2c3ccccc3CC2C)o1 (stereo not given) | . | . | . | . | . | 41.1
COc1cccc(-c2cc(C(=O)Nc3cnn(Cc4ccccc4C)c3)no2)c1 | . | . | . | . | . | 70
CCC(Oc1ccccc1)C(=O)Nc1ccsc1C(=O)OC (stereo not given) | . | . | . | . | . | .
O=C1NC(=O)/C(=C/C(=O)N2CCOCC2)S1 | . | . | . | . | 13 | .
COCCCNC(=S)NCCNc1nc2c(C)c(C)ccc2cc1C#N | . | . | . | 2.8 | . | .
Cc1c(-n2c(SC(C)C(=O)NC(N)=O)nc3ccccc3c2=O)c(=O)n(-c2ccccc2)n1C (stereo not given) | . | . | . | . | . | .
Cc1ccc(C(=O)NC(C)c2nc3ccccc3n2CC(=O)Nc2c(C)cc(C)cc2C)cc1 (stereo not given) | / | / | / | / | / | .
COc1cc(/C=N/Nc2ccc(Cl)cc2)ccc1OC(=O)c1cccs1 | . | . | . | 2.3 | . | .
OC(COc1ccc(OCC(O)CN2CCCCCC2)cc1)CN1CCCCCC1 (stereo not given) | . | . | . | . | . | .
COCCCNC(=S)N1CCCN(c2nc3c(C)c(C)ccc3cc2C#N)CC1 | / | . | / | / | . | .
Cc1csc(SCCn2c(N3CCOCC3)nc3c2c(=O)[nH]c(=O)n3C)n1 | . | . | . | . | . | .
COc1ccc(F)cc1C(=O)C1CCCN(Cc2cnc(N3CCCC3)s2)C1 (stereo not given) | . | . | . | . | . | .
O=C(COc1ccc(Cl)cc1)NCCN1CCCCC1 | . | . | . | . | 10 | .
Cc1ccc2c(c1)C(=O)c1c(C(=O)O)cccc1-2 | . | . | . | . | . | .
CC1(C)NC(=O)N(CC(O)COC2CCCCC2)C1=O (stereo not given) | . | . | . | . | . | 41
COc1cc(OC)cc(-c2nc3ccccc3c(=O)n2OC(=O)c2ccc(C)c(C)c2)c1 | . | . | . | . | . | .
O=C1CCC(C(=O)N2CCCC(C(=O)c3ccc4c5c(cccc35)CC4)C2)=NN1 (stereo not given) | . | . | . | . | . | .
CSc1cccc(NC(=O)CCC(=O)O)c1 | . | . | . | . | . | 71
CCCc1ccc(OCC(=O)Nc2cc(S(=O)(=O)CC)ccc2O)cc1 | . | . | . | . | 10 | .
O=C(Cc1n[nH]c(=O)c2ccccc12)NCc1ccccn1 | . | . | . | . | 10 | .
